Assay results published in ChEMBL document CHEMBL2321795, “Solubility-driven optimization of (pyridin-3-yl) benzoxazinyl-oxazolidinones leading to a promising antibacterial agent” (J Med Chem, 2013).
≈ marks a conversion by molar mass, not a printed value.

Key:
Type in all cases: functional
Enterococcus faecalis = assay: Antibacterial activity against Enterococcus faecalis after 16 hrs by NCCLS agar dilution method
Outline: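 Agar dilution MIC per NCCLS, 6 E. faecalis strains. Stock was 320 μg/mL in 50% water/DMSO, serially 2-fold diluted in sterile water, then 10-fold into Mueller–Hinton agar to give 16–0.03125 μg/mL final. Inocula came from MH broth cultures grown 8 h at 35 °C, adjusted to 0.5 McFarland and spotted by multipoint inoculator. Plates were read after 16 h at 35 °C.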

Streptococcus pneumoniae = assay: Antibacterial activity against penicillin-resistant Streptococcus pneumoniae after 16 hrs by NCCLS agar dilution method
Outline: (§1)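 Agar dilution MIC. Stocks were 320 μg/mL in 50% aqueous DMSO, 2-fold serially diluted in sterile water, then diluted 10-fold into Mueller–Hinton agar to give 16–0.03125 μg/mL final. Organisms were grown in MH broth at 35 °C for 8 h and adjusted to 0.5 McFarland. They were spotted onto drug-containing plates with a multipoint inoculator and incubated at 35 °C for 16 h. Linezolid was the positive control.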

[1] = tested on: Staphylococcus epidermidis; assay: Antibacterial activity against methicillin-resistant Staphylococcus epidermidis after 16 hrs by NCCLS agar dilution method; outline: as §1
[2] = tested on: Staphylococcus epidermidis; assay: Antibacterial activity against methicillin-sensitive Staphylococcus epidermidis after 16 hrs by NCCLS agar dilution method; outline: as §1
Staphylococcus aureus [3] = assay: Antibacterial activity against methicillin-resistant Staphylococcus aureus after 16 hrs by NCCLS agar dilution method; outline: as §1
Staphylococcus aureus [4] = assay: Antibacterial activity against methicillin-sensitive Staphylococcus aureus after 16 hrs by NCCLS agar dilution method; outline: as §1

O=C1O[C@@H](CO)[C@@H]2COc3cc(-c4ccc(CO)nc4)ccc3N12
MIC (Enterococcus faecalis): 4 mg/L (≈ 12.2 µM)
MIC (Streptococcus pneumoniae): 2 mg/L (≈ 6.09 µM)
MIC [1]: 0.5 mg/L (≈ 1.52 µM)
MIC [2]: 0.5 mg/L (≈ 1.52 µM)
MIC (Staphylococcus aureus [3]): 1 mg/L (≈ 3.05 µM)
MIC (Staphylococcus aureus [4]): 1 mg/L (≈ 3.05 µM)

CN1CCN(c2ccc(-c3ccc4c(c3)OC[C@H]3[C@H](CO)OC(=O)N43)cn2)C1=O
MIC (Enterococcus faecalis): 8 mg/L (≈ 20.2 µM)
MIC (Streptococcus pneumoniae): 4 mg/L (≈ 10.1 µM)
MIC [1]: 4 mg/L (≈ 10.1 µM)
MIC [2]: 2 mg/L (≈ 5.05 µM)
MIC (Staphylococcus aureus [3]): 2 mg/L (≈ 5.05 µM)
MIC (Staphylococcus aureus [4]): 2 mg/L (≈ 5.05 µM)

O=C1O[C@@H](CO)[C@@H]2COc3cc(-c4ccc(C(F)(F)F)nc4)ccc3N12
MIC (Enterococcus faecalis): > 16 mg/L
MIC (Streptococcus pneumoniae): > 16 mg/L
MIC [2]: > 16 mg/L
MIC (Staphylococcus aureus [4]): > 16 mg/L

O=C1O[C@H](CO)CN1c1ccc(-c2ccc3c(c2)OC[C@H]2[C@H](CO)OC(=O)N32)cn1
MIC (Enterococcus faecalis): 0.5 mg/L (≈ 1.21 µM)
MIC (Streptococcus pneumoniae): 0.5 mg/L (≈ 1.21 µM)
MIC [1]: 0.5 mg/L (≈ 1.21 µM)
MIC [2]: 0.5 mg/L (≈ 1.21 µM)
MIC (Staphylococcus aureus [3]): 0.5 mg/L (≈ 1.21 µM)
MIC (Staphylococcus aureus [4]): 0.5 mg/L (≈ 1.21 µM)

O=C1O[C@@H](CO)CN1c1ccc(-c2ccc3c(c2)OC[C@H]2[C@H](CO)OC(=O)N32)cn1
MIC (Enterococcus faecalis): 0.5 mg/L (≈ 1.21 µM)
MIC (Streptococcus pneumoniae): 0.5 mg/L (≈ 1.21 µM)
MIC [1]: 0.5 mg/L (≈ 1.21 µM)
MIC [2]: 0.5 mg/L (≈ 1.21 µM)
MIC (Staphylococcus aureus [3]): 0.5 mg/L (≈ 1.21 µM)
MIC (Staphylococcus aureus [4]): 0.5 mg/L (≈ 1.21 µM)

NCc1ccc(-c2ccc3c(c2)OC[C@H]2[C@H](CO)OC(=O)N32)cn1
MIC (Enterococcus faecalis): 4 mg/L (≈ 12.2 µM)
MIC (Streptococcus pneumoniae): 4 mg/L (≈ 12.2 µM)
MIC [1]: 0.5 mg/L (≈ 1.53 µM)
MIC [2]: 1 mg/L (≈ 3.05 µM)
MIC (Staphylococcus aureus [3]): 2 mg/L (≈ 6.11 µM)
MIC (Staphylococcus aureus [4]): 2 mg/L (≈ 6.11 µM)

CC(=O)N1CCN(c2ccc(-c3ccc4c(c3)OC[C@H]3[C@H](CO)OC(=O)N43)cn2)C1=O
MIC (Enterococcus faecalis): 4 mg/L (≈ 9.42 µM)
MIC (Streptococcus pneumoniae): 8 mg/L (≈ 18.8 µM)
MIC [1]: 8 mg/L (≈ 18.8 µM)
MIC [2]: 4 mg/L (≈ 9.42 µM)
MIC (Staphylococcus aureus [3]): 4 mg/L (≈ 9.42 µM)
MIC (Staphylococcus aureus [4]): 8 mg/L (≈ 18.8 µM)

CC(C)N1CC(c2ccc(-c3ccc4c(c3)OC[C@H]3[C@H](CO)OC(=O)N43)cn2)OC1=O (some centres not stated)
MIC (Enterococcus faecalis): 1 mg/L (≈ 2.35 µM)
MIC (Streptococcus pneumoniae): 2 mg/L (≈ 4.7 µM)
MIC [1]: 2 mg/L (≈ 4.7 µM)
MIC [2]: 1 mg/L (≈ 2.35 µM)
MIC (Staphylococcus aureus [3]): 1 mg/L (≈ 2.35 µM)
MIC (Staphylococcus aureus [4]): 1 mg/L (≈ 2.35 µM)

CC(C)(O)c1ccc(-c2ccc3c(c2)OC[C@H]2[C@H](CO)OC(=O)N32)cn1
MIC (Enterococcus faecalis): 4 mg/L (≈ 11.2 µM)
MIC (Streptococcus pneumoniae): 2 mg/L (≈ 5.61 µM)
MIC [1]: 2 mg/L (≈ 5.61 µM)
MIC [2]: 1 mg/L (≈ 2.81 µM)
MIC (Staphylococcus aureus [3]): 1 mg/L (≈ 2.81 µM)
MIC (Staphylococcus aureus [4]): 1 mg/L (≈ 2.81 µM)

Cc1cc(C#N)ncc1-c1ccc2c(c1)OC[C@H]1[C@H](CO)OC(=O)N21
MIC (Enterococcus faecalis): 4 mg/L (≈ 11.9 µM)
MIC (Streptococcus pneumoniae): 1 mg/L (≈ 2.96 µM)
MIC [1]: 0.25 mg/L (≈ 0.741 µM)
MIC [2]: 0.25 mg/L (≈ 0.741 µM)
MIC (Staphylococcus aureus [3]): 0.25 mg/L (≈ 0.741 µM)
MIC (Staphylococcus aureus [4]): 0.25 mg/L (≈ 0.741 µM)

CC(O)c1ccc(-c2ccc3c(c2)OC[C@H]2[C@H](CO)OC(=O)N32)cn1 (some centres not stated)
MIC (Enterococcus faecalis): 2 mg/L (≈ 5.84 µM)
MIC (Streptococcus pneumoniae): 2 mg/L (≈ 5.84 µM)
MIC [1]: 1 mg/L (≈ 2.92 µM)
MIC [2]: 1 mg/L (≈ 2.92 µM)
MIC (Staphylococcus aureus [3]): 1 mg/L (≈ 2.92 µM)
MIC (Staphylococcus aureus [4]): 1 mg/L (≈ 2.92 µM)

O=C1O[C@@H](CO)[C@@H]2COc3cc(-c4ccc(N5CCC(O)CC5)nc4)ccc3N12
MIC (Enterococcus faecalis): > 32 mg/L
MIC (Streptococcus pneumoniae): 2 mg/L (≈ 5.03 µM)
MIC [1]: 2 mg/L (≈ 5.03 µM)
MIC [2]: 4 mg/L (≈ 10.1 µM)
MIC (Staphylococcus aureus [3]): 2 mg/L (≈ 5.03 µM)
MIC (Staphylococcus aureus [4]): 2 mg/L (≈ 5.03 µM)

CC(=O)c1ccc(-c2ccc3c(c2)OC[C@H]2[C@H](CO)OC(=O)N32)cn1
MIC (Enterococcus faecalis): 2 mg/L (≈ 5.88 µM)
MIC (Streptococcus pneumoniae): 8 mg/L (≈ 23.5 µM)
MIC [1]: 4 mg/L (≈ 11.8 µM)
MIC [2]: 4 mg/L (≈ 11.8 µM)
MIC (Staphylococcus aureus [3]): 2 mg/L (≈ 5.88 µM)
MIC (Staphylococcus aureus [4]): 2 mg/L (≈ 5.88 µM)

O=C1O[C@@H](CO)[C@@H]2COc3cc(-c4ccc(C(O)C5CC5)nc4)ccc3N12 (some centres not stated)
MIC (Enterococcus faecalis): 2 mg/L (≈ 5.43 µM)
MIC (Streptococcus pneumoniae): 1 mg/L (≈ 2.71 µM)
MIC [1]: 1 mg/L (≈ 2.71 µM)
MIC [2]: 0.5 mg/L (≈ 1.36 µM)
MIC (Staphylococcus aureus [3]): 1 mg/L (≈ 2.71 µM)
MIC (Staphylococcus aureus [4]): 1 mg/L (≈ 2.71 µM)

O=C1O[C@@H](CO)[C@@H]2COc3cc(-c4ccc(C5(O)CCCC5)nc4)ccc3N12
MIC (Enterococcus faecalis): 2 mg/L (≈ 5.23 µM)
MIC (Streptococcus pneumoniae): 2 mg/L (≈ 5.23 µM)
MIC [1]: 1 mg/L (≈ 2.61 µM)
MIC [2]: 1 mg/L (≈ 2.61 µM)
MIC (Staphylococcus aureus [3]): 1 mg/L (≈ 2.61 µM)
MIC (Staphylococcus aureus [4]): 2 mg/L (≈ 5.23 µM)

C[C@@H](O)C(O)c1ccc(-c2ccc3c(c2)OC[C@H]2[C@H](CO)OC(=O)N32)cn1 (some centres not stated)
MIC (Enterococcus faecalis): 4 mg/L (≈ 10.7 µM)
MIC (Streptococcus pneumoniae): 2 mg/L (≈ 5.37 µM)
MIC [1]: 1 mg/L (≈ 2.69 µM)
MIC [2]: 1 mg/L (≈ 2.69 µM)
MIC (Staphylococcus aureus [3]): 2 mg/L (≈ 5.37 µM)
MIC (Staphylococcus aureus [4]): 2 mg/L (≈ 5.37 µM)

N#Cc1ccc(-c2ccc3c(c2)OC[C@H]2[C@H](CN)OC(=O)N32)cn1
MIC (Enterococcus faecalis): > 16 mg/L
MIC (Streptococcus pneumoniae): > 16 mg/L
MIC [2]: > 16 mg/L
MIC (Staphylococcus aureus [4]): > 16 mg/L

CCO/N=C(\C)c1ccc(-c2ccc3c(c2)OC[C@H]2[C@H](CO)OC(=O)N32)cn1
MIC (Enterococcus faecalis): > 32 mg/L
MIC (Streptococcus pneumoniae): > 32 mg/L
MIC [2]: > 32 mg/L
MIC (Staphylococcus aureus [4]): > 32 mg/L
